pIC50, pKd: −log10 of the molar value. Values after ≈ are worked out from the molar mass of the structure shown. Active and inactive are the calls of the source. The rule behind the calls is not given here.
Assays:
HT-29 = assay: Antiproliferative activity against human HT-29 cells after 72 hrs by MTT assay; format: functional, cell-based; settings: HT-29, 72 h
How it was run: (§1)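 Cells seeded at 5 × 10^3 per well and cultured 24 h before compound addition at varied concentrations, then grown a further 72 h; 0.5% DMSO as solvent control. MTT (5mg/ml solution) added for 4 h, formazan dissolved in DMSO, absorbance read at 570nm. Each treatment in triplicate; Mean ± SD.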

PC-3 = assay: Antiproliferative activity against human PC3 cells after 72 hrs by MTT assay; format: functional, cell-based; settings: PC-3, 72 h; how it was run: as §1
[1] = Aqueous solubility of the compound in water at 2 mg after 24 hrs by HPLC analysis; format: physicochemical
How it was run: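 Aqueous solubility measured by HPLC against calibration standards at 15–125 µg/mL. Values are the mean of at least three determinations ± SD.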

[2] = Toxicity in BALB/c mouse implanted with mouse CT26 cells assessed as change in body weight at 50 mg/kg, po administered once daily; format: organism-based; settings: in vivo
How it was run: (§2)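 Mice bearing subcutaneous CT-26 tumours, five per group, given 50mg/kg orally each day in 5% NMP/PEG 400, with an equal-volume vehicle control group. Body weight and behaviour monitored over the treatment period.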

[3] = Toxicity in BALB/c mouse implanted with mouse CT26 cells assessed as behavioral alteration at 50 mg/kg, po administered once daily; format: organism-based; settings: in vivo; how it was run: as §2
[4] = Cardiotoxicity in BALB/c mouse implanted with mouse CT26 cells assessed as effect on heart morphology by measuring edema at 50 mg/kg, po administered once daily by H and E staining based histopathological analysis; format: toxicity, organism-based; settings: in vivo
How it was run: (§3)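 CT-26 subcutaneous flank tumour model in male BALB/c mice, five per group, dosed orally at 50mg/kg daily in 5% NMP/95% PEG 400 versus vehicle. After treatment, heart, liver, spleen, lung and kidney collected, sectioned and stained with H&E for histological examination.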

[5] = Toxicity in BALB/c mouse implanted with mouse CT26 cells assessed as effect on spleen morphology by measuring edema at 50 mg/kg, po administered once daily by H and E staining based histopathological analysis; format: organism-based; settings: in vivo; how it was run: as §3
[6] = Toxicity in BALB/c mouse implanted with mouse CT26 cells assessed as effect on lung morphology by measuring necrosis at 50 mg/kg, po administered once daily by H and E staining based histopathological analysis; format: organism-based; settings: in vivo; how it was run: as §3
[7] = Toxicity in BALB/c mouse implanted with mouse CT26 cells assessed as effect on kidney morphology by measuring edema at 50 mg/kg, po administered once daily by H and E staining based histopathological analysis; format: organism-based; settings: in vivo; how it was run: as §3
[8] = Toxicity in BALB/c mouse implanted with mouse CT26 cells assessed as effect on kidney morphology by measuring necrosis at 50 mg/kg, po administered once daily by H and E staining based histopathological analysis; format: organism-based; settings: in vivo; how it was run: as §3
HepG2 = assay: Decrease in total STAT3 level in human HepG2 cells at 400 nM after 24 hrs by Western blot analysis; format: ADME, cell-based; settings: hepg2, 24 h, 0.4 µM
How it was run: (§4)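 Cells treated 24 and 48 h. Lysed in RIPA with protease inhibitors, protein quantified by BCA, equal amounts run on 10% SDS-PAGE and transferred to PVDF. Blocked in 5% milk, probed overnight at 4 °C with anti-total STAT3, anti-p-STAT3 (Tyr705) and GAPDH antibodies. ECL detection.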

[9] = molecular target: T1, Signal transducer and activator of transcription 3 (Homo sapiens, UniProt P40763); assay: Inhibition of STAT3 phosphorylation at Y705 residue in human U251 cells at 200 nM after 24 hrs by Western blot analysis; format: cell-based; how it was run: as §4
T1 sequence (P40763 whole entry): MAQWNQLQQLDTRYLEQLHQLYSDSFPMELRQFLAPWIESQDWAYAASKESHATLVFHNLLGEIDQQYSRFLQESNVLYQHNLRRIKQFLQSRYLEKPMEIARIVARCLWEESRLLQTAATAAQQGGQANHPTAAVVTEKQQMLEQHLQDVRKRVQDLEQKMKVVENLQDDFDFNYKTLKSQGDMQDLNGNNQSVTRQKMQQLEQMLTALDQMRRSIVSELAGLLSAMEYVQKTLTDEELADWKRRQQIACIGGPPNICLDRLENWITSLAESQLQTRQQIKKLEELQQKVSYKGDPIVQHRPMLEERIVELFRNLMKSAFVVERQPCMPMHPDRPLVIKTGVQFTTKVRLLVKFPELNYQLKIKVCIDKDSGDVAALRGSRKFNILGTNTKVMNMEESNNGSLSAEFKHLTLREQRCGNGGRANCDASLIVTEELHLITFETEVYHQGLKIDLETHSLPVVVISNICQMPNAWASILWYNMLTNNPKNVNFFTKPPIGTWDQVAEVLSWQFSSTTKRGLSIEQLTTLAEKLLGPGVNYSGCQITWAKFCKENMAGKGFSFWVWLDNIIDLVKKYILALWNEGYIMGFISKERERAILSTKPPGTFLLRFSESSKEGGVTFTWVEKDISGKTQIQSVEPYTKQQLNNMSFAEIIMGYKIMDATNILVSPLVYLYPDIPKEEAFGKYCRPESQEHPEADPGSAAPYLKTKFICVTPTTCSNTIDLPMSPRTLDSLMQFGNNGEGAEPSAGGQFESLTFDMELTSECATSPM

[10] = molecular target: T1, Signal transducer and activator of transcription 3; assay: Inhibition of STAT3 phosphorylation at Y705 residue in human U251 cells at 200 nM after 24 to 48 hrs by sandwich-ELISA; format: cell-based
How it was run: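 Cells treated 24 or 48 h. Whole-cell lysates made in lysis buffer with protease inhibitor cocktail. Total STAT3 and p-STAT3 Y705 measured by sandwich ELISA. Three repeats; groups compared with control by paired t-test; means ± S.D.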

[11] = molecular target: T1, Signal transducer and activator of transcription 3; assay: Binding affinity to recombinant N-terminal His-tagged STAT3 (unknown origin) expressed in baculovirus infected Sf9 insect cells by SPR analysis
How it was run: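 STAT3 made by baculovirus: bacmid generated in Sf9, virus amplified in Sf9, protein expressed in High Five cells. Purified on Ni-NTA and by gel filtration (>90% pure). Amine-coupled to a CM5 chip. Compound run at 18.75–600 nM in 5% DMSO/PBS on Biacore X100. KD taken from equilibrium fit.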

pIC50 (HT-29): 7.15
pIC50 (PC-3): 5.38
solubility at 24 h [1]: 201 µM (≈ 70.8 µg/mL)
inhibition [9]: Active
inhibition [10]: Active
pKd [11]: 6.96
SMILES: O=C(NCCN1CCCCC1)c1cc2c(o1)C(=O)c1ccccc1C2=O
Activity [2]: Non-Toxic
Activity [3]: Non-Toxic
Activity [4]: Non-Toxic
Activity [5]: Non-Toxic
Activity [6]: Non-Toxic
Activity [7]: Non-Toxic
Activity [8]: Non-Toxic
Activity (HepG2): Toxic

— ChEMBL document CHEMBL4382247, “A novel series of napabucasin derivatives as orally active inhibitors of signal transducer and activator of transcription 3 (STAT3)” (Eur J Med Chem, 2019)
